Source: PubChem
GASC-1 inh – blocks human GASC-1 demethylase activity; GST-JMJD2C(1-420) H3K9me3 demethylation, DELFIA europium; 330,000 tested, 0.069% active; inhibition, % at 2.35 µM;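 active = more than half of a compound's replicate wells show inhibition beyond 50%, single wells judged on their own value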;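 note: signal counts dimethyl H3K9 product captured on neutravidin plate; 0% = median of DMSO wells and 100% = 0.3 times that DMSO median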
Target sequence (Q9H3R0 1-420 limits assumed): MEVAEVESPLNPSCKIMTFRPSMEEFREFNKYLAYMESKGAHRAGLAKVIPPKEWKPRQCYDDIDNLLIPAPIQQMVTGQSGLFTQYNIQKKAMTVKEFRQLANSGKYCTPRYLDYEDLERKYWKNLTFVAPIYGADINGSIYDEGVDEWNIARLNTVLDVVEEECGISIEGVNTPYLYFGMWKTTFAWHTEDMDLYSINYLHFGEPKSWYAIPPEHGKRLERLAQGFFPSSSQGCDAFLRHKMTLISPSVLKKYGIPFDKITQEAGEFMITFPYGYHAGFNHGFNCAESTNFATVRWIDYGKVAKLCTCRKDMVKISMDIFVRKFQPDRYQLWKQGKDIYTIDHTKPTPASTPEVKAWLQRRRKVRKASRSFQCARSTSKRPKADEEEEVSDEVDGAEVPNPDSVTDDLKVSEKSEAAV
A3A deaminase – inhibitors of human APOBEC3A DNA deaminase | AID 493011 | inhibition, % at 20 µM | 330,000 tested, 0.41% active | recombinant A3A, FAM/TAMRA ssDNA deamination fluorescence;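 active = at least 40% inhibition at 20 µM here, with at most 30% in a related deaminase screen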;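 note: plate controls were A3A with DMSO for no effect and wells lacking A3A enzyme for full effect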
Target sequence (P31941 whole entry, looked up): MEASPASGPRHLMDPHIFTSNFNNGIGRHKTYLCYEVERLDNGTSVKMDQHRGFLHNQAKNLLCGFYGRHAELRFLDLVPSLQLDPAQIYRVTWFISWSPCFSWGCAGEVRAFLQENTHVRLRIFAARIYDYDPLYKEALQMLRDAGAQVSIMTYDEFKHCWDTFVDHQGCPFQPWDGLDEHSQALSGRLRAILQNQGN
UCH37 inh – human UCH37 deubiquitinating enzyme inhibition | Q9Y5K5 | purified proteasome/UCH37, Ub-AMC cleavage fluorescence | inhibition, % (no concentration beside the values) | 330,000 tested, 0.33% active;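 active = mean inhibition over replicate wells above about 20%, limit read from the data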;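 note: 0% = compound-free wells with enzyme and 100% = wells lacking proteasome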
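assay system = human UCH37 enzyme supplied as purified proteasome complex | amount = proteasome at 0.15 nM in the dispensed enzyme solution | schedule = 30 min compound-proteasome preincubation then 25 min substrate reaction, room temperature | measured by = fluorescence, ex 355 nm, em 460 nm | benchmarks = no-proteasome wells (full inhibition) and compound-free wells (no inhibition)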
A3G deaminase – APOBEC3G (human) deaminase inhibition; 330,000 tested, 0.28% active; inhibition, % at 20 µM; recombinant A3G, ssDNA deamination FAM/TAMRA fluorescence; Q9HC16;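 active = inhibition of at least 40% at 20 µM, with no more than 30% in the related APOBEC3A deaminase screen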;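 note: plate controls were DMSO wells with A3G for no effect and wells lacking A3G enzyme for full effect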
APOBEC3A confirm – confirmation of human APOBEC3A DNA deaminase inhibitors; shares compounds with A3A deaminase; recombinant A3A, ssDNA deaminase UDG fluorescence assay; inhibition, % at 20 µM; 1,400 tested, 63% active; AID 493151;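 active = inhibition reaching a set limit, 80% of the first screen's cutoff, at 20 µM in any replicate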;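 note: plate controls were DMSO wells with A3A for no effect and wells lacking A3A enzyme for full effect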
UDG A3A counter – inhibits UDG, flagging false APOBEC3A inhibitors. shares compounds with A3A deaminase. UDG counterscreen, FAM/TAMRA uracil oligo fluorescence. inhibition, % at 20 µM. 1,000 tested, under 10 active; call rule not given here
Numbers without * were called inactive; / = not tested or not shown. Sampled rows, rich in hits. Any-hit rate of the full collection: about 0.97%.

SMILES | GASC-1 inh | A3A deaminase | UCH37 inh | A3G deaminase | APOBEC3A confirm | UDG A3A counter
Cc1cc(C)nc(SCc2ccc(C(=O)NN=CC3CCCCC3)cc2)n1 | / | / | 1 | / | / | /
CCn1c(CCc2nc3ccccc3[nH]2)n[nH]c1=S | 2 | -2 | 0 | 19 | / | /
CC1(NC(=O)C23CC4CC(CC(C4)C2)C3)CCS(=O)(=O)C1 (stereo not given) | -1 | -1 | 4 | -1 | / | /
CCNC(=S)NN=C(C)c1ccc(Cl)s1 | / | / | 7 | / | / | /
Cc1ccc(/C=N/NC(=O)NC2CCCCC2)o1 | 11 | -5 | / | -8 | / | /
Cc1ccc(NC(=O)C2CCCN2C(=O)c2cccs2)c(C)c1 (stereo not given) | -1 | 51* | 1 | 17 | 59* | -1
COC(=O)CCCCCCCCCC[N+]1(C)CCCCC1 | 1 | 44* | 1 | 22 | 85* | 2
CCn1c(SC)nnc1-c1nn(-c2ccccc2)ccc1=O | -6 | 58* | 5 | 16 | 66* | -4
Cn1cccc1CC(=O)NN=Cc1ccc([N+](=O)[O-])cc1 | / | / | 9 | / | / | /
Cc1cc(-c2n[nH]c(=S)n2N=Cc2cccs2)n[nH]1 | / | / | 7 | / | / | /
COc1ccc(C2C(C(C)=O)=C(C)N=c3s/c(=C\c4ccc5c(c4)OCO5)c(=O)n32)c(OC)c1 (stereo not given) | -1 | 50* | / | 4 | 9 | /
CC(=NNc1ccccc1C)c1cccnc1 | / | / | 5 | / | / | /
CCCCN(C(=O)c1cc2ccccc2o1)c1c(N)n(CC(C)C)c(=O)[nH]c1=O | -1 | -1 | 0 | -5 | / | /
COc1ccc(NS(=O)(=O)c2ccc(S(=O)(=O)N(C)C)cc2)cc1S(N)(=O)=O | 0 | 77* | 5 | -6 | -1 | 3
Cc1cc(=O)[nH]c(NN=Cc2ccc(Br)s2)n1 | / | / | 10 | / | / | /
CCN(CC)CCOc1ccc2c(c1)C(=NO)c1cc(OCCN(CC)CC)ccc1-2 | -3 | 47* | 3 | 26 | 37* | -1
COc1cccc2cc(C(N)=O)c(=NNC(=O)COc3ccc(Cl)cc3)oc12 | / | / | 3 | / | / | /
Cn1cc(C(=O)NN=Cc2c(O)ccc3ccccc23)ccc1=O | / | / | -12 | / | / | /
CCn1c(-c2ccc3ncccc3c2)n[nH]c1=S | -6 | -5 | 3 | 40 | / | /
COC(=O)C1=C(C)N(Cc2ccccc2)C(=NCC(C)C)N[C@H]1c1ccccc1 | 3 | 64* | 0 | 14 | 58* | -2
COc1cc(C=Nn2cc(-c3ccccc3)[nH]c2=S)cc(OC)c1O | / | / | 4 | / | / | /
O=[N+]([O-])c1ccc(C(O)C[n+]2ccccc2)cc1 (stereo not given) | -2 | 91* | 2 | 19 | 71* | -2
C=CCOc1ccc(-c2nc3c(c(=O)[nH]c(=O)n3CCC)n2CCCC)cc1 | 0 | 3 | -62 | -4 | / | /
O=C(CSc1nnc(COc2ccccc2Cl)o1)NC(=O)NCc1ccco1 | 6 | 59* | 5 | 23 | 22* | -1
CCc1n(CC(O)COC2CCCCC2)c2ccccc2[n+]1C (stereo not given) | -14 | 67* | 2 | 20 | 71* | -2
SMILES | GASC-1 inh | A3A deaminase | UCH37 inh | A3G deaminase | APOBEC3A confirm | UDG A3A counter
O=C1NC(=O)/C(=C\c2ccc(Br)o2)S1 | -3 | 55* | 13 | 1 | 22 | /
CC(=NNC(=O)c1ccncc1)c1ccc2c(c1)OCO2 | / | / | 8 | / | / | /
CCSCc1nnc(SCC(=O)Nc2ccc(OC)cc2)n1C | 5 | 56* | 3 | 18 | 63* | 5
N#Cc1ccc(CN2CCN(C(=O)Cn3nc(C(N)=O)c4ccccc4c3=O)CC2)cc1 | 3 | 58* | 0 | 6 | 25 | /
Cc1nn(-c2cccc(Cl)c2)c2nc(-c3ccco3)cc(C(=O)O)c12 | 45 | 39 | / | 16 | / | /
OCC1OC(Oc2cccc3ccccc23)C(O)C(O)C1O (stereo not given) | -5 | 5 | 3 | 2 | / | /
Cc1cc(C)c2c(N)c(C(=O)NC3CCCC3)sc2n1 | -3 | 0 | -126 | 3 | / | /
O=C1NCCCC1C(=O)NN=Cc1ccc(Cl)cc1 (stereo not given) | / | / | 4 | / | / | /
Cc1cccc(C)c1OCc1n[nH]c(=S)n1-c1ccccc1 | -5 | -1 | 1 | 8 | / | /
O=C(NN=Cc1ccc(Cl)cc1)c1cc(-c2cccnc2)nc2ccccc12 | / | / | 2 | / | / | /
Cc1ccc(-c2c3c([nH]c(=S)c2C#N)CCCC3)o1 | 16 | 30 | 8 | 49 | / | /
Cn1c(SCC(=O)N2CCOCC2)nnc1-c1ccccc1 | 2 | 54* | 2 | 24 | 0 | /
CC1(CC(=O)N/N=C/c2cc([N+](=O)[O-])c(O)cc2O)OCCO1 | 2 | 48* | / | 21 | 49* | 5
CCCCC1CCC(C(=O)OC(C)C(=O)Nc2ccc(NC(C)=O)cc2)CC1 (stereo not given) | -2 | 49* | 3 | 16 | 5 | /
O=C(COc1ccc(Br)cc1Br)NN1C(=O)c2ccccc2C1=O | -4 | 55* | 0 | -9 | 11* | 8
Cc1ccccc1N1CC(C(=O)Nc2nnc(SCC(=O)Nc3nccs3)s2)CC1=O (stereo not given) | -5 | 48* | 4 | -10 | 9 | 6
O=C(Cc1c[nH]c2ccccc12)N1CCN(S(=O)(=O)c2ccc(Cl)cc2)CC1 | / | 40* | 3 | 0 | 0 | /
COC(=O)C1=C(C)N(Cc2ccccc2)C(=NCc2ccc(OC)cc2)N[C@H]1c1ccccc1 | -20 | 45* | 2 | 11 | 59* | -2
COc1cc(OC)c(C(=O)N(CCc2ccccc2)Cc2ccccc2)cc1OC | 55 | 65* | 2 | -2 | 0 | -2
COc1ccc(C(=O)NCC(=O)NN=C(C)Cc2ccccc2)cc1 | / | / | 4 | / | / | /
COc1ccc(C(C(=O)NCCC(C)C)N(CCO)C(=O)c2snc(C(N)=O)c2N)cc1 (stereo not given) | 13 | 77* | -39 | 0 | -1 | /
O=P(c1ccccc1)(c1ccccc1)c1cc(S(=O)(=O)O)ccc1O | -5 | 83* | 0 | 17 | 63* | -2
Cn1c(SCC(=O)NC(C)(C)C)nnc1-c1cccc(NC(=O)c2ccccc2F)c1 | 12 | 45* | 1 | 16 | 24 | /
CCOc1ccc(S(=O)(=O)NCCC(=O)N(CC)CC(=O)Nc2c(F)cccc2F)cc1 | -11 | -4 | 0 | -6 | / | /
CC(CC(=O)Nc1ccc2c(c1)OCCO2)=NNC(=O)c1ccccn1 | / | / | -3 | / | / | /
CS(=O)(=O)c1ccc(Cl)c(NC(=O)CCCc2nc3ccccc3c(=O)[nH]2)c1 | -8 | 41* | 1 | 4 | 2 | /
Cc1ccccc1OCC(=O)NN=Cc1ccc2c(c1)OCCO2 | / | / | 7 | / | / | /
Fc1ccc(Nc2ncnc3sc4c(c23)CCC4)cc1 | -8 | 61* | 1 | -5 | 0 | 2
